Laboratory results as given in ChEMBL document CHEMBL3098106 (Bioorg Med Chem, 2014).

Experiments:
Rattus norvegicus [1] = assay: Toxicity in Sprague-Dawley rat assessed as increase in body weight at 200 mg/kg, po after 7 days relative to control; type: organism-based; parameters: dose 200 mg/kg, route oral; details: in vivo, 168 h
Rattus norvegicus [2] = assay: Toxicity in Sprague-Dawley rat assessed as liver weight measured per 100 g of body weight at 200 mg/kg, po after 7 days (reference value: 3.3 g); type: organism-based; parameters: dose 200 mg/kg, route oral; details: in vivo, 168 h
[3] = Antitumor activity against Sprague-Dawley rat mammary tumor cells assessed as increase in apoptotic index at 200 mg/kg, po after 7 days by TUNEL assay relative to control; type: functional
How it was run: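 Female Sprague Dawley rats with N-methyl-nitrosourea-induced mammary cancers (about 200 mm²) were given the retinoid in Teklad diet for 7 days. BrdU was injected 2 h before CO₂ euthanasia. Cancers were excised and fixed in 10% formalin. Each index is the ratio of treated to vehicle-fed animals.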

Rattus norvegicus [4] = assay: Toxicity in 216 days old Sprague-Dawley rat assessed as increase in serum triglyceride level at 200 mg/kg, po administered with diet after 7 days relative to control; type: organism-based; parameters: dose 200 mg/kg, route oral; details: in vivo, 168 h
Rattus norvegicus [5] = assay: Toxicity in 50 days old Sprague-Dawley rat assessed as increase in serum triglyceride level at 200 mg/kg, po administered with diet after 7 days relative to control; type: organism-based; parameters: dose 200 mg/kg, route oral; details: in vivo, 168 h

Compound | Activity (Rattus norvegicus [1]) [%] | Activity (Rattus norvegicus [2]) [g] | Activity [3] [%] | Activity (Rattus norvegicus [4]) [%] | Activity (Rattus norvegicus [5]) [%]
C=C(c1ccc(C(=O)O)cc1)c1cc2c(cc1C)C(C)(C)CCC2(C)C [BEXAROTENE] | 3 |  |  |  | 
CC(=C/C=C/C(C)=C/C(=O)O)/C=C1\CC[C@@H](C)c2ccccc21 | 3 | 4.2 | 150 |  | 
CC(=C/C=C/C(C)=C/C(=O)O)/C=C1\CC[C@H](C)c2ccccc21 | 3 | 3.8 | 300 | 175 | 
CC1=C(/C=C/C(C)=C\C=C\C(C)=C\C(=O)O)C(C)(C)CCC1 [ALITRETINOIN] | 3 |  |  |  | 
CC(=C/C=C/C(C)=C/C(=O)O)/C=C1\CCCc2ccccc21 [UAB-30] | 3 |  | 33 |  | 
CC(=C/C=C/C(C)=C/C(=O)O)/C=C1\CCC(C)c2ccccc21 (racemic) | 3 |  | 300 | 370 | 566
